# Laboratory results taken from ChEMBL document CHEMBL2086322, “"True" antiandrogens-selective non-ligand-binding pocket disruptors of androgen receptor-coactivator interactions: novel tools for prostate cancer” (J Med Chem, 2012).
# Calls of active or inactive are those of the source. The calls are words filed in the database; no cut-off is given here.
# Experiments:
# PC-3 = assay: Cytotoxicity against androgen independent human PC3 cells assessed as cell viability at 50 uM after 24 hrs by alamar blue assay; format: functional; settings: for viability at 50 µM: PC-3, 24 h, read-out: Activity
# LNCaP [1] = assay: Antiproliferative activity against androgen dependent human LNCAP cells assessed as reduction of DHT-induced cell count after 5 days by alamar blue assay; format: functional, cell-based
# Procedure, shortened: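 LNCaP cells deprived of steroids for 48 h in phenol red-free RPMI with 10% charcoal-stripped FBS, then seeded at 2 × 10^4 cells/mL. Treated 5 days with compound (10 and 20 μM) with or without 0.1 nM DHT, 0.1% DMSO final. Medium and treatments renewed every second day after PBS washes. Growth read by AlamarBlue; two experiments, n = 6.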
# LNCaP [2] = assay: Cytotoxicity against androgen dependent human LNCAP cells assessed as cell viability at 50 uM after 24 hrs by alamar blue assay; format: functional; settings: read-out: Activity
# CWR22R [3] = assay: Antiproliferative activity against human 22Rv1 cells assessed reduction of CPA-induced PSA expression after 2 hrs by ELISA; format: functional, cell-based
# [4] = target: T1, Androgen receptor (Homo sapiens) (UniProt P10275); assay: Agonist activity at androgen receptor in human LNCAP cells assessed effect on CPA-induced PSA expression after 2 hrs by ELISA; format: functional, cell-based
# T1 sequence (whole entry): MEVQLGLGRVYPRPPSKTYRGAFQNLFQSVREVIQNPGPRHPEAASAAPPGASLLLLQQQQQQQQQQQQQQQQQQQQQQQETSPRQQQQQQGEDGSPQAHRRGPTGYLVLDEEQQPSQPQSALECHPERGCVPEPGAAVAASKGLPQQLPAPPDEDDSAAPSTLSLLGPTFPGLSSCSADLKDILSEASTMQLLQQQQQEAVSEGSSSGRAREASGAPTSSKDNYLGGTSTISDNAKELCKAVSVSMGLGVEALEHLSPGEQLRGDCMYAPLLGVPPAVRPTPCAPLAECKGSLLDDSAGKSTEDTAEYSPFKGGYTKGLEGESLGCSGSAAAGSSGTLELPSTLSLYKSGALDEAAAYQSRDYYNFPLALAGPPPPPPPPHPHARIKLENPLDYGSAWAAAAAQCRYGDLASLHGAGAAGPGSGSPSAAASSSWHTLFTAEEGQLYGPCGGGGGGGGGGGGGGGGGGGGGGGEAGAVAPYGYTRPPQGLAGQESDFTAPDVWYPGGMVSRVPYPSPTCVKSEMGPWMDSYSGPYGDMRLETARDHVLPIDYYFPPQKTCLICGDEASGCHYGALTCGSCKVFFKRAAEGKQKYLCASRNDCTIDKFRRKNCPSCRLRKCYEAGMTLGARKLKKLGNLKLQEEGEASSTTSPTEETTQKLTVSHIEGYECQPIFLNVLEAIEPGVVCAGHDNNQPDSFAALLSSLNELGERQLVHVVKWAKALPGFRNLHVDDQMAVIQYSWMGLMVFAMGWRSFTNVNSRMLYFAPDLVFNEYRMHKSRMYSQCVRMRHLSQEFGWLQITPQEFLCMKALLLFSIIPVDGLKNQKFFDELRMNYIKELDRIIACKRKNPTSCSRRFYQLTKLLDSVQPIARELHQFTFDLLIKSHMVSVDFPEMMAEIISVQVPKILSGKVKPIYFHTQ
# [5] = target: T2, Progesterone receptor (Homo sapiens) (UniProt P06401); assay: Antagonist activity at PR assessed as inhibition of progesterone-induced fluorescent labelled SRC1-4 recruitment at 100 uM after 2 to 4 hrs by TR-FRET assay; format: functional
# T2 sequence (whole entry): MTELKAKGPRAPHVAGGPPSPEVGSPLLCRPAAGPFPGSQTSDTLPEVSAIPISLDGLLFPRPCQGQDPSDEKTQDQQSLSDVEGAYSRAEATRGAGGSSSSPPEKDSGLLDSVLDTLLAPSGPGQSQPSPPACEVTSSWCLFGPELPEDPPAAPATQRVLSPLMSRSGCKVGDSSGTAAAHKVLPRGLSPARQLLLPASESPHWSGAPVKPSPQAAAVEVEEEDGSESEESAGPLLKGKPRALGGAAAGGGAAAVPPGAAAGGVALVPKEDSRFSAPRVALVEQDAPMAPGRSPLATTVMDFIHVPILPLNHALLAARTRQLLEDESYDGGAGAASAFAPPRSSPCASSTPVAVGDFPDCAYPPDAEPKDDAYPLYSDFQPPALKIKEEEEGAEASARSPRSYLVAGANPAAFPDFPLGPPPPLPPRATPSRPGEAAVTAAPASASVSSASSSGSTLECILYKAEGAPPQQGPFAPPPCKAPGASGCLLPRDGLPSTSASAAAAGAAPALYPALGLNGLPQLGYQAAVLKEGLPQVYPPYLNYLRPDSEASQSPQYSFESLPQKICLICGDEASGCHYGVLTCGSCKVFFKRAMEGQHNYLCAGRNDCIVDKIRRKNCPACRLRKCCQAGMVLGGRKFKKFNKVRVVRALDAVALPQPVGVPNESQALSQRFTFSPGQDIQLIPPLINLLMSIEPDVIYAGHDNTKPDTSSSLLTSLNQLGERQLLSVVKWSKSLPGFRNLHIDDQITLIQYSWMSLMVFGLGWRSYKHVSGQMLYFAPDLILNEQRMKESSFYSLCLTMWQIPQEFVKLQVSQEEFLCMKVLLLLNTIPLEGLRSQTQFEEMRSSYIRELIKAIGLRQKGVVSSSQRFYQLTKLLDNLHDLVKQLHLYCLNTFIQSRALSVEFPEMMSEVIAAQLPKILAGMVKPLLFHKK
# Procedure, shortened: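 TR-FRET coactivator recruitment with PR ligand-binding domain, fluorescent SRC1-4 peptide and Tb anti-GST antibody, with progesterone at its EC80. Compounds were tested from 100 to 1 μM at 1% DMSO final in coregulator buffer with 5 mM DTT. […] Two independent experiments, each in triplicate; IC50 from variable-slope fit.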
# [6] = Cytotoxicity against human PWR-1E cells assessed as cell viability at 50 uM after 24 hrs by alamar blue assay; format: cell-based; settings: read-out: Activity
# [7] = target: T1, Androgen receptor (Homo sapiens); assay: Antagonist activity at androgen receptor in androgen dependent human LNCAP cells assessed reduction of CPA-induced PSA expression at 10 uM after 2 hrs by ELISA; format: functional, cell-based
# [8] = target: T1, Androgen receptor (Homo sapiens); assay: Partial agonist activity at androgen receptor in human LNCAP cells assessed effect on CPA-induced PSA expression after 2 hrs by ELISA; format: functional, cell-based
# CWR22R [9] = assay: Antiproliferative activity against human 22Rv1 cells assessed effect on DHT-induced PSA expression after 2 hrs by ELISA; format: functional, cell-based
# [10] = target: T1, Androgen receptor (Homo sapiens); assay: Antagonist activity at androgen receptor in androgen dependent human LNCAP cells assessed reduction of CPA-induced PSA expression after 2 hrs by ELISA; format: functional, cell-based
# [11] = target: T1, Androgen receptor (Homo sapiens); assay: Displacement of fluormone from AR LBD after 4 hrs by fluorescence polarization assay; settings: concentration not given here
# [12] = target: T1, Androgen receptor (Homo sapiens); assay: Antagonist activity at androgen receptor in androgen dependent human LNCAP cells assessed reduction of DHT-induced PSA expression after 2 hrs by ELISA; format: functional, cell-based
Compound,Activity (PC-3),Activity (LNCaP [1]),viability at 50 µM (LNCaP [2]) [%],Activity (CWR22R [3]),Activity [4],viability at 50 µM (PC-3) [%],inhibition [5] [%],"viability at 24 h, 50 µM [6] [%]",Activity [7],Activity [8],Activity (CWR22R [9]),Activity [10],inhibition [11] [%],Activity [12]
CC(=O)O[C@]1(C(C)=O)CC[C@H]2[C@@H]3C=C(Cl)C4=CC(=O)[C@@H]5C[C@@H]5[C@]4(C)[C@H]3CC[C@@]21C,Active,–,–,–,–,–,–,–,–,–,–,–,–,–
COc1cc(/C=N/NC(=O)c2cc3c(ccc4ccccc43)o2)cc(OC)c1O,–,Dose-dependent effect,80,Active,Active,80,30,80,Active,Active,inactive,Dose-dependent effect,0,Dose-dependent effect
O=C(N/N=C/c1cc(Br)ccc1O)c1cc2ccccc2cc1O,–,–,50,–,–,50,50,50,–,–,–,–,0,–
